The results in this text go back to publication PMC10582055 (Saudi Pharmaceutical Journal : SPJ, 2023).

Holding throughout (assay type): in vivo, Wistar rats
Series [1] deals with CYP3A2. The experiment in a line: Hepatic and intestinal CYP3A2 protein expression. In a few lines:
(§1)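 Wistar rats (n = 6/group), fasted overnight and dosed by intragastric gavage: saline for 7 days; saline for 6 days, then the drug at 25 mg/kg p.o. on day 7; the drug on day 7 given 2 h after test compound at 40 mg/kg; or test compound at 40 mg/kg for 7 days. Liver and intestine protein (BCA) was run on 10% SDS-PAGE and blotted to PVDF. Primary antibodies with β-actin overnight at 4 °C, secondary 2 h, chemiluminescence, densitometry. Mean ± SD, one-way ANOVA.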

In series [2] the test system is Pgp/MDR1. The experiment in a line: Hepatic and intestinal Pgp/MDR1 protein expression. In short, it runs like this:
as §1

The test system of series [3] is BCRP/ABCG2. The experiment in a line: Hepatic and intestinal BCRP/ABCG2 protein expression. In short, it runs like this: as §1
The nature of series [4]: Pharmacokinetics of oral DAS in rats with or without SA pretreatment. The note with it: for k el: Kel; for MRT inf: MRT 0-inf_obs.
Setting [5] is: intestine, SA 40 mg/kg alone vs normal rats.
Where [6] appears, read: liver, SA 40 mg/kg alone vs normal rats.
[7] abbreviates: intestine, SA-pretreated rats + DAS vs DAS alone.
The mark [8] stands for this setting: liver, SA-pretreated rats + DAS vs DAS alone.
Where [9] appears, read: Wistar, rat, plasma, po, 25 mg/kg, rats, DAS 25 mg/kg p.o. after SA 40 mg/kg p.o. pretreatment for seven days, Mean ± SD.
Setting [10] is: Wistar, rat, plasma, po, 25 mg/kg, rats, DAS 25 mg/kg p.o. single dose, alone, Mean ± SD.
[11] abbreviates: decrease, SA 40 mg/kg + DAS 25 mg/kg vs DAS alone, rats.
[12] abbreviates: increase, SA 40 mg/kg + DAS 25 mg/kg vs DAS alone, rats.
The mark [13] stands for this setting: rats, DAS 25 mg/kg p.o. after SA 40 mg/kg p.o. pretreatment for seven days, Mean ± SD.
[14] abbreviates: rats, DAS 25 mg/kg p.o. single dose, alone, Mean ± SD.

With `COc1cc(/C=C/C(=O)O)cc(OC)c1O` [SA, Sinapic acid], the “inhibition of intestinal CYP3A2 protein expression” value in series [1] (setting [5]) stood at 89.47%. For the same molecule, the “inhibition of hepatic CYP3A2 protein expression” value in series [1] (setting [6]) is recorded as 88.91%; in series [1] (liver, SA 40 mg/kg pretreatment for seven days + DAS vs DAS administered rats), 57.11%. The results for the “inhibition of intestinal Pgp/MDR1 protein expression” value in series [2] (setting [5]) and in series [2] (setting [7]) were 76.93% and 47.43%, respectively. The “inhibition of hepatic Pgp/MDR1 protein expression” value in series [2] (setting [6]) came to 84.93%; in series [2] (setting [8]) it was 44.06%. In series [3] (setting [7]), the “inhibition of intestinal BCPR/ABCG2 protein” value stood at 50.48%. Besides, the “inhibition of hepatic BCPR/ABCG2 protein” value in series [3] (setting [8]) was found to be 51.44%.
With `Cc1nc(Nc2ncc(C(=O)Nc3c(C)cccc3Cl)s2)cc(N2CCN(CCO)CC2)n1` [DAS, Dasatinib], the half-life (in general, the time needed for the level to fall by half in the phase considered) in series [4] (Wistar, rat, plasma, po, 25 mg/kg) is 5.59 ± 0.2 h. Also, in series [4] (setting [9]), the AUC(0-t) (usually the area under the concentration-time curve up to a stated or last time point) is 2.21 ± 0.0963 µg·h/mL; the Cmax – broadly, the peak of the concentration-time curve – turned out to be 0.419 ± 0.0188 µg/mL; the k el was 3.33e-05 s⁻¹; the MRT inf (usually the average time that molecules of a dose stay in the body) worked out at 8.2 ± 0.25 h. In addition, in series [4] (setting [10]), the AUC(0-t) was determined as 1.72 ± 0.0706 µg·h/mL, the Cmax is 0.259 ± 0.00971 µg/mL, the k el was 4.44e-05 s⁻¹ and the MRT inf turned out to be 7.31 ± 0.17 h. For the same molecule, in series [4] (setting [11]), the “% Change in Cl” value came out at 26.97%, the “% Change in Kel” value is 22.33% and the “% Change in Vd” value amounted to 5.96%. In series [4] (setting [12]), the “% Change in AUC 0-t” value was 28.98%, the “% Change in AUMC 0-∞” value came out at 53.63%, the “% Change in Cmax” value is 62.02% and the “% Change in MRT 0-inf_obs” value is reported as 12.08%. Further, in series [4] (setting [12]), the “% Change in T1/2” value stood at 28.82% and the “% Change in Tmax” value turned out to be 100%. Besides, in series [4] (setting [13]), the “AUMC 0-∞” value is 23569.00 ± 1418.58 ng/mL*h^2; the Cl was 0.009 ± 0.00 (mg/kg)/(ng/mL)/h; the Tmax (as a rule, the time at which the peak concentration occurs) is given as 2.00 ± 0.00 h; the Vd is listed as 0.070 ± 0.004 (mg/kg)/(ng/mL). Besides, in series [4] (setting [14]), the “AUMC 0-∞” value stood at 15341.83 ± 607.98 ng/mL*h^2, the Cl is recorded as 0.012 ± 0.001 (mg/kg)/(ng/mL)/h, the T1/2 amounted to 4.34 ± 0.11 h and the Vd is listed as 0.075 ± 0.003 (mg/kg)/(ng/mL). Further, the “increase of intestinal CYP3A2 protein expression” value in series [1] (intestine, DAS administered rats (25 mg/kg p.o.) vs normal rats) stood at 92.97%. Also, the “increase of hepatic CYP3A2 protein expression” value in series [1] (liver, DAS administered rats (25 mg/kg p.o.) vs normal rats) stood at 92.03%. For the same molecule, in series [2] (intestine, DAS administration vs normal rats), the “induction of intestinal Pgp/MDR1 protein expression” value is reported as 76.42%. Also, the “induction of hepatic Pgp/MDR1 protein expression” value in series [2] (liver, DAS administration vs normal rats) is 72.30%. Further, in series [3] (intestine, DAS per-oral administration vs normal rats), the “induction of intestinal BCPR/ABCG2 protein expression” value stood at 73.55%. In addition, the “induction of hepatic BCPR/ABCG2 protein expression” value in series [3] (liver, DAS per-oral administration vs normal rats) was 75.09%.
